# Results as given in ChEMBL document CHEMBL1128437, “Derivatives of 17-phenyl-18,19,20-trinorprostaglandin F2 alpha isopropyl ester: potential antiglaucoma agents” (J Med Chem, 1995).
# pEC50: −log10 of the molar value. “And” between values parts separate entries of the source, which are not always exact repeats. Equal entries are not always repeated.
# Experiments:
# [1] = species: Felis catus; assay: Concentration giving half-maximal contraction of the cat iris sphincter muscle was determined in vitro; format: functional
# Procedure, shortened: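 Compounds were tested as hydrolysed free acids on isolated cat iris sphincter in organ baths. Bath solution was bicarbonate physiological saline with glucose plus indomethacin 2.8 × 10⁻⁶ M, atropine 10⁻⁷ M and propranolol 10⁻⁶ M. Resting tension was 150 mg, with at least 30 min equilibration. Cumulative dosing was at 5–10 min intervals. Isometric contraction was normalised to each tissue's maximum, averaged over four preparations, and fitted with a Hill equation for EC50.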
# [2] = species: Felis catus; assay: The mean ocular irritation in the treated eyes. An arbitrary scale of from 0 to 3 was used, 0 indicates absence of irritation and 3 complete closure of the lids. The effect was tested in cats at a dose of 1.0 (ug/eye); format: functional
# Procedure, shortened: (§1)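 Ocular irritation was scored in the treated eye of trained female cats, 2–3 kg. Drug was given as one topical 20 µL drop in 0.9% NaCl with 0.5% polysorbate 80. The contralateral eye got vehicle only.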
# [3] = species: Felis catus; assay: The mean area between curves for pupil diameter between treated and control eyes. The effect was tested in cats at a dose of 1.0 (ug/eye); format: functional
# Procedure, shortened: (§2)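 Trained female cats, 2–3 kg, were dosed unilaterally with one 20 µL topical drop of drug in 0.9% NaCl/0.5% polysorbate 80, with vehicle in the contralateral eye. Horizontal pupil diameter was measured with a millimetre ruler under constant 10 lux illumination before dosing and at 1, 3, 6 and 23 h. Reported as maximal treated–control difference or as area between curves, per animal.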
# [4] = species: Felis catus; assay: The maximal difference in Intraocular Pressure (IOP) between treated and control eyes. The effect was tested in cats at a dose of 1.0 (ug/eye); format: functional
# Procedure, shortened: (§3)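 Domestic female cats, 2–3 kg, trained for IOP measurement. One eye received a topical drop (20 µL) of drug in 0.9% NaCl with 0.5% polysorbate 80; the other eye received vehicle. IOP was read by pneumatonometer under oxibuprocain local anaesthesia before dosing and at 1, 3, 6 and 23 h. The maximal treated-minus-control difference was taken. Area between curves is the treated-eye AUC minus control-eye AUC, per animal.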
# [5] = system: Monkey; assay: The maximal difference in Intraocular Pressure (IOP) measured in treated and control eyes. The effect was tested in monkey at a dose of 3.0 (ug/eye); format: functional, Cercopithecidae
# Procedure, shortened: (§4)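 Cynomolgus monkeys trained for IOP measurement were sedated with ketamine (2–3 mg/kg) for transport and seated in restraint chairs under oxibuprocain local anaesthesia. One eye received a 10 µL drop of drug in 0.9% NaCl/0.5% polysorbate 80; the fellow eye received vehicle. IOP was read by pneumatonometer calibrated for monkey eyes before dosing and at 1, 2, 4 and 6 h. Matched-pair t test, n = 6.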
# [6] = species: Oryctolagus cuniculus; assay: The mean area between curves for conjunctival hyperemia between treated and control eyes. The effect was tested in rabbit at a dose of 0.5 (ug/eye)
# [7] = species: Felis catus; assay: The mean area between curves for Intraocular Pressure (IOP) measured in treated and control eyes. The effect was tested in cats at a dose of 1.0 (ug/eye); format: functional; procedure, shortened: as §3
# [8] = species: Felis catus; assay: The maximal difference in […] pupil diameter between treated and control eyes. The effect was tested in cats at a dose of 1.0 (ug/eye); format: functional; procedure, shortened: as §2
# [9] = species: Oryctolagus cuniculus; assay: The maximal difference in conjunctival hyperemia between treated and control eyes. The effect was tested in rabbit at a dose of 0.5 (ug/eye)
# [10] = system: Monkey; assay: The mean area between curves for Intraocular Pressure (IOP) measured in treated and control eyes. The effect was tested in monkey at a dose of 3.0 (ug/eye); format: functional, Cercopithecidae; procedure, shortened: as §4
# [11] = species: Felis catus; assay: The maximal difference in Intraocular Pressure (IOP) between treated and control eyes. The effect was tested in cats at a dose of 10.0 (ug/eye); format: functional; procedure, shortened: as §3
# [12] = species: Oryctolagus cuniculus; assay: The mean area between curves for conjunctival hyperemia between treated and control eyes. The effect was tested in rabbit at a dose of 0.1 (ug/eye)
# [13] = species: Felis catus; assay: The mean area between curves for pupil diameter between treated and control eyes. The effect was tested in cats at a dose of 10.0 (ug/eye); format: functional; procedure, shortened: as §2
# [14] = species: Oryctolagus cuniculus; assay: The maximal difference in conjunctival hyperemia between treated and control eyes. The effect was tested in rabbit at a dose of 0.1 (ug/eye)
# [15] = species: Felis catus; assay: The maximal difference in […] pupil diameter between treated and control eyes. The effect was tested in cats at a dose of 10.0 (ug/eye); format: functional; procedure, shortened: as §2
# [16] = species: Felis catus; assay: The mean area between curves for Intraocular Pressure (IOP) measured in treated and control eyes. The effect was tested in cats at a dose of 10.0 (ug/eye); format: functional; procedure, shortened: as §3
# [17] = species: Felis catus; assay: The mean ocular irritation in the treated eyes. An arbitrary scale of from 0 to 3 was used, 0 indicates absence of irritation and 3 complete closure of the lids. The effect was tested in cats at a dose of 10.0 (ug/eye); format: functional; procedure, shortened: as §1
# [18] = species: Felis catus; assay: The maximal difference in Intraocular Pressure (IOP) between treated and control eyes. The effect was tested in cats at a dose of 3.0 (ug/eye); format: functional; procedure, shortened: as §3
# [19] = species: Felis catus; assay: The mean ocular irritation in the treated eyes. An arbitrary scale of from 0 to 3 was used, 0 indicates absence of irritation and 3 complete closure of the lids. The effect was tested in cats at a dose of 3.0 (ug/eye); format: functional; procedure, shortened: as §1
# [20] = species: Felis catus; assay: The mean area between curves for pupil diameter between treated and control eyes. The effect was tested in cats at a dose of 3.0 (ug/eye); format: functional; procedure, shortened: as §2
# [21] = species: Felis catus; assay: The mean area between curves for Intraocular Pressure (IOP) measured in treated and control eyes. The effect was tested in cats at a dose of 3.0 (ug/eye); format: functional; procedure, shortened: as §3
# [22] = species: Felis catus; assay: The maximal difference in […] pupil diameter between treated and control eyes. The effect was tested in cats at a dose of 3.0 (ug/eye); format: functional; procedure, shortened: as §2
SMILES,"pEC50 ([1]; Felis catus, Sphincter muscle)",Irritation [2],P ABC [3],Imax [4],Imax [5],H ABC [6],I ABC [7],Pmax [8],Hmax [9],I ABC [10],also measured
O=C(O)CCC/C=C\C[C@@H]1[C@@H](/C=C/C(O)CCc2ccccc2)[C@H](O)C[C@@H]1O (stereo partly drawn),9.15,,,,,,,,,,
Cc1ccc(CCC(O)/C=C/[C@@H]2[C@@H](C/C=C\CCCC(=O)O)[C@@H](O)C[C@H]2O)cc1 (stereo partly drawn),7.40,,,,,,,,,,
CC(C)OC(=O)CCC/C=C\C[C@@H]1[C@@H](/C=C/[C@@H](O)CCc2ccc(-c3cccs3)cc2)[C@H](O)C[C@@H]1O,,0.4 arbitrary units,-2.2,<-4.2 mmHg,<1.5 mmHg,0,-84,< -0.9 mm,0.3,6.5,
O=C(O)CCC/C=C\C[C@@H]1[C@@H](/C=C/[C@@H](O)CCc2ccc(Br)cc2)[C@H](O)C[C@@H]1O,7.46,,,,,,,,,,
CC(=O)c1ccc(CC[C@H](O)/C=C/[C@@H]2[C@@H](C/C=C\CCCC(=O)OC(C)C)[C@@H](O)C[C@H]2O)cc1,,0 arbitrary units,1.4,-0.3 mmHg,<-2.3 mmHg,-0.5,-4.3,0.2 mm,-0.2,<-10,
CC(=O)c1cccc(CC[C@H](O)/C=C/[C@@H]2[C@@H](C/C=C\CCCC(=O)OC(C)C)[C@@H](O)C[C@H]2O)c1,,1.3 arbitrary units,<-30,0.7 mmHg,<-2.8 mmHg,0,7.1,< -1.8 mm,-0.1,<-12.3,
CC(C)OC(=O)CCC/C=C\C[C@@H]1[C@@H](/C=C/[C@@H](O)CCc2ccc(Br)cc2)[C@H](O)C[C@@H]1O,,0 arbitrary units,-18.1,0.3 mmHg,,1.2,3.4,< -1.5 mm,<0.5,,Imax [11]: <-3 mmHg; H ABC [12]: <2.2; P ABC [13]: -80; Hmax [14]: <1.1; Pmax [15]: < -6 mm; I ABC [16]: <-25; Irritation [17]: 0.3 arbitrary units
CC(C)OC(=O)CCC/C=C\C[C@@H]1[C@@H](/C=C/[C@@H](O)CCc2cccc(Br)c2)[C@H](O)C[C@@H]1O,,0.2 arbitrary units,<-99,-1 mmHg,-2 mmHg,4.8,-12.9,< 6.3 mm,<1.5,-6.5,Imax [11]: <-3.3 mmHg; Imax [18]: -2.7 mmHg; P ABC [13]: <-138; Irritation [19]: 0.3 arbitrary units; P ABC [20]: <-125; I ABC [21]: -42.5; Pmax [15]: < -6.7 mm; Pmax [22]: < -6.8 mm; I ABC [16]: <-49; Irritation [17]: 0.2 arbitrary units
CC(C)OC(=O)CCC/C=C\C[C@@H]1[C@@H](/C=C/[C@H](O)CCc2cccc(Br)c2)[C@H](O)C[C@@H]1O,,0 arbitrary units,<-50.3,<1.2 mmHg,-1.4 mmHg,<2,0.2,< -3.8 mm,<1.2,-6,Imax [18]: -2 mmHg; Irritation [19]: 0 arbitrary units; P ABC [20]: <-71; I ABC [21]: -6.2; Pmax [22]: < -5.3 mm
CC(C)OC(=O)CCC/C=C\C[C@@H]1[C@@H](/C=C/[C@H](O)CCc2ccc(-c3ccccc3)cc2)[C@H](O)C[C@@H]1O,,,1.8,<-1 mmHg,,0.7,-8.3,0.5 mm,<0.5,,Imax [11]: -0.3 mmHg; P ABC [13]: -3.8; Pmax [15]: < -0.8 mm; I ABC [16]: -2
CC(=O)c1cccc(CC[C@@H](O)/C=C/[C@@H]2[C@@H](C/C=C\CCCC(=O)OC(C)C)[C@@H](O)C[C@H]2O)c1,,0.3 arbitrary units,1.2,-4 mmHg,,-0.7,-43.3,0.6 mm,-0.3,,Imax [18]: <-2.6 mmHg; Irritation [19]: 0.1 arbitrary units; P ABC [20]: -1.4; I ABC [21]: -23.8; Pmax [22]: < -0.7 mm
O=C(O)CCC/C=C\C[C@@H]1[C@@H](/C=C/[C@H](O)CCc2ccc(Br)cc2)[C@H](O)C[C@@H]1O,5.68,,,,,,,,,,
O=C(O)CCC/C=C\C[C@@H]1[C@@H](/C=C/C(O)CCc2cccc(Br)c2)[C@H](O)C[C@@H]1O (stereo partly drawn),,,,,,,,,,,pEC50 [1]: 7.48 and 8.31
Cc1cccc(CCC(O)/C=C/[C@@H]2[C@@H](C/C=C\CCCC(=O)O)[C@@H](O)C[C@H]2O)c1 (stereo partly drawn),8.37,,,,,,,,,,
CCCCC[C@H](O)/C=C/[C@@H]1[C@@H](C/C=C\CCCC(=O)O)[C@@H](O)C[C@H]1O [DINOPROST],8.17,,,,,,,,,,
